Tests used:
[1] = biological target: T1, Prostaglandin G/H synthase 1 (Ovis aries) (UniProt P05979); assay: Inhibition of ovine COX1 using arachidonic acid as substrate at 1 uM preincubated for 5 mins measured after 2 mins by colorimetric analysis
T1 sequence (whole entry): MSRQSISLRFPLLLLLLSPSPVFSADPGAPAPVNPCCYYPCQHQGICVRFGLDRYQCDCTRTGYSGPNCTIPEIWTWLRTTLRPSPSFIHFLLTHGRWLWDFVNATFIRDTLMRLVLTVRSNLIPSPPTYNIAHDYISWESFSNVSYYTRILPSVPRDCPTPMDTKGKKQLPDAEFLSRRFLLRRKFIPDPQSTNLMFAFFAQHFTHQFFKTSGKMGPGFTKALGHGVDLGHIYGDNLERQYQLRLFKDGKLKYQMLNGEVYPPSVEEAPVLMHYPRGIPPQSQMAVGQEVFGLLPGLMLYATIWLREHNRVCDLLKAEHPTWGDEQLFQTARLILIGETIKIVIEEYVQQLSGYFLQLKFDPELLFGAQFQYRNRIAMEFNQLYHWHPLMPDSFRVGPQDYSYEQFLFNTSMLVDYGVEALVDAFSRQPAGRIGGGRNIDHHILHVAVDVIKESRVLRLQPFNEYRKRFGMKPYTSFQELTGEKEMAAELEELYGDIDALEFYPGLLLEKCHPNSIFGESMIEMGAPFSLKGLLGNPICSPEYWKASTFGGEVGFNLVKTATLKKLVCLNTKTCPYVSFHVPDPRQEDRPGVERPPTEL
Method in brief: (§1)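 Ovine COX-1 or human recombinant COX-2 in 0.1 M Tris-HCl pH 8 with heme, preincubated with compound (DMSO stock) 5 min at 25°C. TMPD and arachidonic acid then added, 2 min at 25°C. Peroxidase activity read as oxidized TMPD at 590 nm. Selectivity index taken as COX-2/COX-1.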

[2] = Selectivity index, ratio of inhibition of human recombinant COX2 to inhibition of ovine COX1
Method in brief: as §1, with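 “nm. Compounds tested at 1 μM; % inhibition is the mean of two determinations.” for “nm.”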

[3] = biological target: T2, Prostaglandin G/H synthase 2 (Homo sapiens) (UniProt P35354); conditions: at 1 µM;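 also: recombinant enzyme with arachidonic acid substrate, compound preincubated 5 min, colorimetric read-out taken 2 min after reaction start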
T2 sequence (whole entry): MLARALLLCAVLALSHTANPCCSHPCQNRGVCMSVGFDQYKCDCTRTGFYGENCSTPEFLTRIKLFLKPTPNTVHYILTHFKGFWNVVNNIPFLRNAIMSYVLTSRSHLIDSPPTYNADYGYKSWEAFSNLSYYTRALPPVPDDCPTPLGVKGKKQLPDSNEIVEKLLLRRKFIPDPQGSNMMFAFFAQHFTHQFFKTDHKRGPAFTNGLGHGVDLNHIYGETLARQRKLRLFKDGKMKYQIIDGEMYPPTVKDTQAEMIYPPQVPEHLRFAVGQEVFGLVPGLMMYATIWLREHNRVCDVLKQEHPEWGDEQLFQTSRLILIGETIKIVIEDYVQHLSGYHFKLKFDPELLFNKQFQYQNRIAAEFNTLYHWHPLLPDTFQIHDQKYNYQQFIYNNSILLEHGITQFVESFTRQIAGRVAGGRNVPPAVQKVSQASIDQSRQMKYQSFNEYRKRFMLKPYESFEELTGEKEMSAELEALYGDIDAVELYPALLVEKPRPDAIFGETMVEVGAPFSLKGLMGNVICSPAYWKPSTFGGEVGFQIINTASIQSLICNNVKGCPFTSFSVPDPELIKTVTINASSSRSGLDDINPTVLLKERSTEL

[4] = tested on: Rattus norvegicus; assay: Toxicity in Wistar albino rat assessed as ulcer index at 20 mg/kg, po qd for 3 days measured after 6 hrs of last dose; format: organism-based; conditions: in vivo
Method in brief: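 Male albino rats, 150-200 g, fasted 12 h with water ad libitum. Dosed orally at 20 mg/kg/day once daily for 3 days; controls received 7% gum acacia vehicle. Killed by ether overdose 6 h after the last dose. Stomachs opened along the greater curvature and scored for ulcers. Ulcer index by the Robert method from % incidence/10, mean ulcer number per stomach and severity score.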

[5] = tested on: Rattus norvegicus; assay: Antiinflammatory activity in Wistar albino rat assessed as inhibition of carrageenan-induced hind paw edema at 20 mg/kg, po after 5 hrs by plethysmometer; format: functional
Method in brief: (§2)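 Adult male Wistar albino rats, 150-200 g, fasted 24 h, six per group. Compounds at 20 mg/kg suspended in 1% CMC in water (10 mL/kg) given orally; vehicle-only controls. Carrageenan in normal saline injected into the plantar surface of the right hind paw 30 min after dosing.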

[6] = tested on: Rattus norvegicus; assay: Antiinflammatory activity in Wistar albino rat assessed as inhibition of carrageenan-induced hind paw edema at 20 mg/kg, po after 1 hr by plethysmometer; format: functional; method in brief: as §2
[7] = tested on: Rattus norvegicus; assay: Antiinflammatory activity in Wistar albino rat assessed as inhibition of carrageenan-induced hind paw edema at 20 mg/kg, po after 3 hrs by plethysmometer; format: functional; method in brief: as §2

Structure (SMILES)	inhibition [1]	Selectivity Index [2]	inhibition [3]	UI [4]	inhibition in vivo at 20 mg/kg [5]	inhibition in vivo at 20 mg/kg [6]	inhibition in vivo at 20 mg/kg [7]
Cc1ccc(-c2cc(C(F)(F)F)nn2-c2ccc(S(N)(=O)=O)cc2)cc1 [CELECOXIB]				11.9	100%	92.2%	100%
COc1ccc(NC2=C(Cl)C(=O)N(c3ccc(S(N)(=O)=O)cc3)C2=O)cc1	0.89%	11.9	10.6%				
COc1ccccc1NC1=C(Cl)C(=O)N(c2ccc(S(N)(=O)=O)cc2)C1=O	7.14%	2.19	15.7%				
Cc1ccccc1NC1=C(Cl)C(=O)N(c2ccc(S(N)(=O)=O)cc2)C1=O	6.25%	1.62	10.1%				
Cc1ccc(NC2=C(Cl)C(=O)N(c3ccc(S(N)(=O)=O)cc3)C2=O)c(C)c1	5.35%	2.57	13.8%				
NS(=O)(=O)c1ccc(N2C(=O)C(Cl)=C(Nc3cccc(Cl)c3Cl)C2=O)cc1	4.01%	6.78	27.2%				
NS(=O)(=O)c1ccc(N2C(=O)C(Cl)=C(Nc3ccc(Cl)cc3)C2=O)cc1	9.37%	2.6	24.4%				
NS(=O)(=O)c1ccc(N2C(=O)C(Cl)=C(Nc3cccc(Cl)c3)C2=O)cc1	0.89%	47.6	42.4%		72.1%	69.1%	70.4%
NS(=O)(=O)c1ccc(N2C(=O)C(Cl)=C(Nc3ccc(C(F)(F)F)cc3)C2=O)cc1	4.01%	6.78	27.2%				

More lines, main results first:

inhibition [1]	Selectivity Index [2]	inhibition [3]	Structure (SMILES)	UI [4]	inhibition in vivo at 20 mg/kg [5]	inhibition in vivo at 20 mg/kg [6]	inhibition in vivo at 20 mg/kg [7]
12.1%	0.611	7.37%	NS(=O)(=O)c1ccc(N2C(=O)C(Cl)=C(Cl)C2=O)cc1				
0.89%	55.4	49.3%	NS(=O)(=O)c1ccc(N2C(=O)C(Cl)=C(Nc3cccc(F)c3)C2=O)cc1	8.3	82.6%	79.8%	81%
0.44%	14.7	6.45%	NS(=O)(=O)c1ccc(N2C(=O)C(Cl)=C(N3CCCCC3)C2=O)cc1				
0.89%	44.5	39.6%	NS(=O)(=O)c1ccc(N2C(=O)C(Cl)=C(Nc3ccccc3)C2=O)cc1		62.1%	35.4%	56.8%
0.89%	49.7	44.2%	COc1cccc(NC2=C(Cl)C(=O)N(c3ccc(S(N)(=O)=O)cc3)C2=O)c1		77.3%	73%	71.5%
0.89%	19.1	17.1%	NS(=O)(=O)c1ccc(N2C(=O)C(Cl)=C(Nc3ccc([N+](=O)[O-])cc3)C2=O)cc1				
1.33%	20.8	27.6%	NS(=O)(=O)c1ccc(N2C(=O)C(Cl)=C(Nc3ccc(F)cc3)C2=O)cc1				
8.03%	3.78	30.4%	NS(=O)(=O)c1ccc(N2C(=O)C(Cl)=C(Nc3ccc(Cl)c(Cl)c3)C2=O)cc1				
1.78%	12.9	23%	Nc1ccccc1NC1=C(Cl)C(=O)N(c2ccc(S(N)(=O)=O)cc2)C1=O				
0.89%	44.5	39.6%	NS(=O)(=O)c1ccc(N2C(=O)C(Cl)=C(Nc3ccccc3F)C2=O)cc1		74.9%	69.2%	71%
0.44%	15.7	6.91%	Cc1cc(C)cc(NC2=C(Cl)C(=O)N(c3ccc(S(N)(=O)=O)cc3)C2=O)c1				

Reference: ChEMBL document CHEMBL3603771, “Synthesis, biological evaluation and docking study of maleimide derivatives bearing benzenesulfonamide as selective COX-2 inhibitors and anti-inflammatory agents” (Bioorg Med Chem, 2015)
